Screening data from PubChem.
ANO1 block: TMEM16A chloride channel inhibitors, primary screen, cell-based, HTS; Anoctamin-1 (Mus musculus), Q8BHY3; HEK293 TMEM16A/YFP iodide influx fluorescence, ionomycin; normalized B-score (activity score, 25-100; higher = stronger inhibition) at 10 µM; 310,000 compounds, 1.2% hits; AID 588511, 2011;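 active = ratio plate-corrected score three or more library SD toward inhibition, starting fluorescence score within five deviations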;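 also: score derived from kinetic fluorescence span divided by baseline fluorescence per well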
MC4R barr agon: MC4R agonists recruiting beta-arrestin, primary screen, cell-based, luminescence, agonist arm of biased-ligand search | Melanocortin receptor 4 (Homo sapiens), P32245 | U2OS MC4R beta-arrestin complementation; percent of melanotan II response, DMSO zero | activation, % at 8.9 µM | 360,000 compounds, 0.98% hits;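 active = activation above a per-plate cutoff, the mean activation of sample wells on that plate plus 3 SD, cut at about 8% in these data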
Target sequence (P32245 whole entry, looked up): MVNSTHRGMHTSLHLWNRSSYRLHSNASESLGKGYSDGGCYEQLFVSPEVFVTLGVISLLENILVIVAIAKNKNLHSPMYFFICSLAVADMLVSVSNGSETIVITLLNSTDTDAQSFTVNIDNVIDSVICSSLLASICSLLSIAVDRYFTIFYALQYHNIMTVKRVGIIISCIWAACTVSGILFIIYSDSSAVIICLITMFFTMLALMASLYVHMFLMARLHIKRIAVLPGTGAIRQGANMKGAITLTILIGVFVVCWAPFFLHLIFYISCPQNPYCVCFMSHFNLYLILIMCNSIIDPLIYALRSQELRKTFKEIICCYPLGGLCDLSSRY
MC4R antagonist: MC4R antagonists of cAMP signaling, primary screen, cell-based, TR-FRET, antagonist arm of biased-ligand search. Melanocortin receptor 4 (Homo sapiens), P32245. MC4R-expressing cells, MTII-stimulated cAMP, LANCE TR-FRET. inhibition, % at 6.5 µM. 360,000 compounds, 0.48% hits. AID 540295, 2011;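 active = inhibition above its plate's cutoff, the mean of tested wells on that plate plus 3 SD, cut at about 29% in these data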
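Material: U2OS-MC4R stable cell line | Reagent: Melanotan II challenge after compound preincubation | Doses: One concentration, 6.5 µM nominal | Incubation: 30-min compound preincubation, 1-h Melanotan II challenge, 1-h detection, room temperature | Signal: TR-FRET cAMP assay | Replicates: One well per compound, no replicates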
Beta cell apopt: inhibitors of cytokine-induced beta cell apoptosis, primary screen, luminescence | INS-1E cytokine-induced death, ATP luminescence, 48 h; percent of positive-control rescue, neutral wells zero | protection from apoptosis, % (test concentration not listed) | 300,000 compounds, 0.8% hits | AID 435005, 2010;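 active = Every replicate reaches about 75%, or at least half do and their mean reaches it too, limit read from the data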;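 also: higher means more ATP so stronger rescue from cytokine killing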
ANO1 activ: TMEM16A chloride channel activators or potentiators, primary screen, cell-based, HTS. Anoctamin-1 (Mus musculus), Q8BHY3. HEK293 TMEM16A/YFP-H148Q/I152L, iodide quench fluorescence; hits give low values. B-score at 10 µM. 340,000 compounds, 0.3% hits;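 active = fluorescence-ratio B-score plate-corrected deviation score at least 3 library SD below zero, with starting fluorescence score within 5 deviations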;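 also: channel opened by trigger with iodide after compound preincubation; score built on the fluorescence ratio of max minus min over baseline; more negative score means more quench and so TMEM16A activation or potentiation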
CSC inhib: cancer stem cell viability inhibitors, primary screen, luminescence | cancer stem cell-like cells viability | inhibition, % at 7.5 µM | 300,000 compounds, 1.1% hits | AID 2717, 2010; in the data active = inhibition above about 75%; tested in HMLE shEcad cells
Large screens that a line does not name were inactive. Only some compounds are listed: those with a hit (about 3.8% of all), similar ones and a draw of the others.

CN(C)c1ccc(/C=C/c2nc3ccccc3c(=O)[nH]2)cc1	CSC inhib 84
COc1cccc(-c2sc3ccc(OC)cc3c2C#CC2(O)CCCCC2)c1	CSC inhib 104.9 (no result: ANO1 block)
CCSC1=C(C#N)C2(CCCC2)C(C#N)=C(N)N1	none (no result: ANO1 activ)
Cc1cccc(-n2c(CCc3ccccc3)nnc2SCC(=O)c2ccccc2)c1	MC4R barr agon 8.3
Cc1ccc2c(c1)CCCN2S(=O)(=O)c1cccc(C(=O)Nc2ccccc2C(=O)O)c1	ANO1 block 100
Cn1c(SCC(=O)NC2CCCc3ccccc32)nnc1C1CC1 (stereo unspecified)	none (no result: ANO1 block, Beta cell apopt, CSC inhib)
COc1ccc(/C=C2\CN(Cc3ccccc3)C/C(=C\c3ccc(OC)c(O)c3)C2=O)cc1O	Beta cell apopt 104, CSC inhib 119
c1ccc(N/N=C(\Cc2nc3ccccc3[nH]2)c2ccccc2)cc1	none
Cc1ccc(-c2nn(-c3ccccc3)cc2/C=N/NC(=O)c2ccc(Br)o2)cc1	ANO1 block 100, Beta cell apopt 136
COc1ccc(S(=O)(=O)NNc2nc(C)cc(C)n2)cc1Br	none
Cc1ccc(S(=O)(=O)N(C)C)cc1NC(=S)NC(=O)C12CC3CC(CC(C3)C1)C2	CSC inhib 77 (no result: Beta cell apopt)
O=C(OCC(=O)N1CCN(C(=O)c2ccco2)CC1)c1cc(-c2ccco2)nc2ccccc12	none
N=c1oc2ccc(Br)cc2cc1C(=O)NCc1ccc(F)cc1	none
CCOC(=O)c1c(NC(=O)COC(=O)/C=C/c2ccccc2)sc(C(=O)NC)c1C	none (no result: ANO1 block)
COc1ccc(OC)c(NC(=O)CSc2ncnc3c2cnn3-c2ccccc2Cl)c1	Beta cell apopt 129 (no result: CSC inhib)
OC(COCC(F)(F)C(F)(F)C(F)(F)C(F)F)Cn1c2ccc(Cl)cc2c2cc(Cl)ccc21 (stereo unspecified)	CSC inhib 115.6 (no result: Beta cell apopt)
Cc1cccc(/C=N/n2c(-c3cc(-c4ccccc4)n[nH]3)n[nH]c2=S)c1	ANO1 activ -6.6
CC(C)CCN1CCN(Cc2ccc(C#CC(C)(C)O)s2)CC1CCO (stereo unspecified)	ANO1 activ -8.54
C[C@H](CO)N1C[C@H](C)[C@@H](CN(C)S(=O)(=O)c2ccc(F)cc2)Oc2ccc(NC(=O)Nc3ccc(C(F)(F)F)cc3)cc2C1=O	CSC inhib 87 (no result: ANO1 block)
O=C(N/N=C/c1cn[nH]c1-c1ccc(Cl)cc1)c1ccc([N+](=O)[O-])cc1	none
Cc1nc2c(OCCN3C(=O)c4ccccc4C3=O)cccn2c1N(C)C(=O)CCC1CCCC1	none (no result: ANO1 block, Beta cell apopt, ANO1 activ, CSC inhib)
O=C(/C=C/c1ccc(N2CCC(c3ccccc3)=N2)cc1)c1ccccc1	CSC inhib 92 (no result: MC4R barr agon, MC4R antagonist, ANO1 activ)
CCCc1nc2nc(C)c(NS(=O)(=O)c3ccc(C4CCCCC4)cc3)c(=O)n2[nH]1	none
C=CCn1c(SCc2c(C)noc2C)nc2sc3c(c2c1=O)CCCCC3	CSC inhib 94 (no result: Beta cell apopt)
CCN(CC(=O)Nc1c(C(=O)OC)[nH]c2ccc(Cl)cc12)c1ccc2c(c1)OCO2	none
COc1cccc(/C=N/Nc2nc3ccccc3n3cnnc23)c1	none
CCCNC(=O)OC[C@H]1O[C@H](CCO/N=C/C[C@@H]2C=C[C@H](OC(C)=O)[C@@H](COC(C)=O)O2)C=C[C@@H]1Oc1ccc(OC)cc1	ANO1 block 25 (no result: MC4R barr agon, MC4R antagonist, ANO1 activ)
O=[N+]([O-])c1ccc(O)c(/C=N/Nc2nc3ccccc3[nH]2)c1	Beta cell apopt 99.1, CSC inhib 101.8
COc1ccc(/C=C/C(=O)c2c(O)cc(C)oc2=O)c(OC)c1	none
Cc1ccc(S(=O)(=O)N(C)C)cc1NC(=O)CSc1nc2ccccc2c(=O)n1CC1CCCO1 (stereo unspecified)	none
O=C1c2c(O)ccc(O)c2C(=O)c2c(NCCNCCO)ccc(NCCNCCO)c21	CSC inhib 97
COc1ccccc1C(NC(C)=O)c1cc(Cl)c2cccnc2c1O (stereo unspecified)	Beta cell apopt 94.0, CSC inhib 100.9
CCC1CCCCN1C(=O)c1cc(COc2ccc(-n3cncn3)cc2)on1 (stereo unspecified)	Beta cell apopt 104
CC(C)CC1NC(=O)c2cc(Cl)ccc2-n2c1nc1ccc(F)cc1c2=O (stereo unspecified)	none (no result: ANO1 block, MC4R barr agon, MC4R antagonist, ANO1 activ, CSC inhib)
O=C(O)CCc1ccc(S(=O)(=O)Nc2cc(C(F)(F)F)ccc2N2CCCC2)cc1	none (no result: ANO1 block, Beta cell apopt, CSC inhib)
O=C(N/N=C/c1cc([N+](=O)[O-])ccc1O)c1cc(-c2ccccc2)nc2ccccc12	ANO1 block 25, Beta cell apopt 117
COc1ccccc1-c1cn[nH]c1-c1ccc(OCc2ccc(F)cc2)cc1O	CSC inhib inconclusive
COc1cccc(-c2cnc3c(NC(C)=O)cc(-c4ccc(C(=O)NC5CC5)cc4)cn23)c1	MC4R barr agon 8.8 (no result: ANO1 block, Beta cell apopt, ANO1 activ, CSC inhib)
O=C(CNc1ccc(F)cc1)N/N=C/c1c(O)ccc2ccccc12	Beta cell apopt 81
CN(C)Cc1c(OC(=O)c2ccc(N)cc2)ccc2ccccc12	none (no result: ANO1 block, Beta cell apopt, CSC inhib)
COc1c(CC=C(C)C)cc(C2CC(=O)c3c(O)cc(O)cc3O2)cc1CC=C(C)C (stereo unspecified)	Beta cell apopt 108, CSC inhib 100
O=C(N/N=C/c1cn(-c2ccccc2)nc1-c1ccccc1)c1ccco1	none
Cc1ccc(C(=O)NC(C)c2ccc(F)cc2)cc1 (stereo unspecified)	none (no result: Beta cell apopt, CSC inhib)
O=C(O)C(c1ccccc1)C(O)C1CCCC1 (stereo unspecified)	none (no result: ANO1 block, Beta cell apopt, CSC inhib)
CC(=O)c1ccc(OCc2cc(C(=O)N3CCC(Oc4ccccc4C)CC3)no2)cc1	ANO1 block 100
CCCCCCCCCCC[C@@H](C[C@@H]1OC(=O)[C@H]1CCCCCC)OC(=O)[C@H](CC(C)C)NC=O	CSC inhib 102.4
COc1ccc(-c2n[nH]c(C)c2-c2ccc(Cl)cc2)c(O)c1	MC4R barr agon 9.1
O=C(c1ccc(F)cc1)n1ccc(-c2cnc(-c3ccccc3)s2)n1	none
O=C(OCC(=O)N1CCC(Cc2ccccc2)CC1)c1cccnc1Cl	none (no result: ANO1 block)
Cc1ccc(C(=O)N2N=C(c3ccc(Br)cc3)CC2c2ccccc2O)cc1 (stereo unspecified)	Beta cell apopt 78, CSC inhib 112
COc1cccc(C(=O)Nc2ccc(C3CC3(Cl)Cl)cc2)c1 (stereo unspecified)	CSC inhib 91
CC(C)NC[C@H](O)COc1ccc(CC(N)=O)cc1	none (no result: Beta cell apopt)
O=C(COC(=O)[C@@H]1CC(O)CN1S(=O)(=O)c1ccc2c(c1)OCCO2)Nc1cc(F)ccc1F (stereo partly specified)	none (no result: ANO1 block)
Cc1ccc(OC/C(O)=C(\C#N)c2nc3ccccc3s2)cc1	ANO1 block 100, CSC inhib 78
C/C(=N/OC(=O)c1ccccc1Br)c1ccc(C)cc1	ANO1 block 25
N#C/C(=N\Nc1ccccc1)C(N)=S	ANO1 activ -16
CCCC(=O)Nc1cc(S(=O)(=O)N(CC)CC)ccc1Cl	none
COc1ccc(-c2sc3ccc(N4CCOCC4)cc3c2C#CCO)cc1	none (no result: ANO1 block, CSC inhib)
Cc1ccccc1OCC(O)CN(CCO)Cc1ccccc1 (stereo unspecified)	ANO1 activ -37.9
